This passage reports GI50, TGI and LC50 results from ChEMBL document CHEMBL3392966, “Antiproliferative activity of synthetic fatty acid amides from renewable resources” (Bioorg Med Chem, 2015).

Values after ≈ are worked out from the molar mass of the structure shown. Where only a bound is given, the exact number is not on record here.

Data set [1] is described as follows: Antiproliferative activity against human PC3 cells after 48 hrs by sulforhodamine B assay. The format is functional. The settings on record: PC-3, 48 h. Put shortly:
(§1)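 Tumor cells grown in RPMI 1640 with 5% fetal bovine serum, with penicillin/streptomycin in experimental cultures. Exposed in 96-well plates to samples in DMSO/RPMI at 0.25, 2.5, 25 and 250 µg/mL, 37 °C, 5% CO2, 48 h. Fixed with 50% trichloroacetic acid before (T0) and after treatment, protein stained with sulforhodamine B and read at 540 nm. GI50, TGI and LC50 in µg/mL from dose-response curves by non-linear regression.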

Data set [2] concerns NCI/ADR-RES. Kind of data set: Antiproliferative activity against human NCI/ADR-RES cells after 48 hrs by sulforhodamine B assay. The format is functional. Put shortly:
as §1

The subject of data set [3] is MCF7. Kind of data set: Antiproliferative activity against human MCF7 cells assessed as tumor growth inhibition after 48 hrs by sulforhodamine B assay. The format is functional. The settings on record: MCF7, 48 h. The method, boiled down:
as §1

The subject of data set [4] is U-251. Kind of data set: Antiproliferative activity against human U251 cells assessed as tumor growth inhibition after 48 hrs by sulforhodamine B assay. The format is functional. The settings on record: U-251, 48 h. The method, boiled down:
as §1

A short description of data set [5]: Antiproliferative activity against human PC3 cells assessed as tumor growth inhibition after 48 hrs by sulforhodamine B assay. The format is functional. Particulars: PC-3, 48 h. The method, boiled down: as §1
The test system of data set [6] is NCI-H460. Kind of data set: Antiproliferative activity against human NCI-H460 cells after 48 hrs by sulforhodamine B assay. Particulars: NCI-H460, 48 h. The format is functional. The method, boiled down: as §1
Data set [7] deals with NCI-H460. Kind of data set: Antiproliferative activity against human NCI-H460 cells assessed as tumor growth inhibition after 48 hrs by sulforhodamine B assay. The format is functional. Particulars: NCI-H460, 48 h. Put shortly:
as §1

Data set [8] in a line: Antiproliferative activity against human OVCAR3 cells assessed as tumor growth inhibition after 48 hrs by sulforhodamine B assay. The settings on record: OVCAR-3, 48 h. The format is functional. Put shortly:
as §1

In data set [9] the test system is 786-0. Description: Antiproliferative activity against human 786-0 cells after 48 hrs by sulforhodamine B assay. The format is functional. The settings on record: 786-0, 48 h. Put shortly: as §1
In data set [10] the test system is HaCaT. Description: Cytotoxicity against human HaCaT cells assessed as tumor growth inhibition after 48 hrs by sulforhodamine B assay. The format is cell-based. The method, boiled down: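 Non-tumor lines (human HaCaT keratinocytes; Vero) in RPMI 1640 with 5% FBS, with penicillin/streptomycin added to experimental cultures. 48 h exposure at 0.25–250 µg/mL (DMSO/RPMI), 37 °C, 5% CO2. TCA fixation at time zero and at end, sulforhodamine B protein stain, absorbance 540 nm. TGI (total growth inhibition) from non-linear regression of the dose-response curve.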

Data set [11] deals with U-251. Description: Antiproliferative activity against human U251 cells after 48 hrs by sulforhodamine B assay. The format is functional. Particulars: U-251, 48 h. The method, boiled down: as §1
For data set [12], the system named is 786-0. Kind of data set: Antiproliferative activity against human 786-0 cells assessed as tumor growth inhibition after 48 hrs by sulforhodamine B assay. The format is functional. The settings on record: 786-0, 48 h. The method, boiled down:
as §1

Data set [13] deals with HaCaT. Description: Cytotoxicity against human HaCaT cells after 48 hrs by sulforhodamine B assay. The format is cell-based.
Data set [14] deals with MCF7. Kind of data set: Antiproliferative activity against human MCF7 cells after 48 hrs by sulforhodamine B assay. The settings on record: MCF7, 48 h. The format is functional. The method, boiled down: as §1
Data set [15] in a line: Antiproliferative activity against human OVCAR3 cells after 48 hrs by sulforhodamine B assay. The format is functional. Particulars: OVCAR-3, 48 h. The method, boiled down: as §1
The test system of data set [16] is NCI/ADR-RES. Kind of data set: Antiproliferative activity against human NCI/ADR-RES cells assessed as tumor growth inhibition after 48 hrs by sulforhodamine B assay. The format is functional. The method, boiled down: as §1

On to `CCCCCCCC/C=C\CCCCCCCC(=O)N1CCCCC1`, for which the GI50 in data set [1] stood at 8.7 µg/mL (≈ 24.9 µM); in the data set on NCI/ADR-RES [2] it was 7.7 µg/mL (≈ 22 µM); in the data set with NCI-H460 [6], 23 µg/mL (≈ 65.8 µM); in the data set on 786-0 [9], 10.6 µg/mL (≈ 30.3 µM); in the data set on U-251 [11], 6.7 µg/mL (≈ 19.2 µM); in the data set with MCF7 [14], 7.6 µg/mL (≈ 21.7 µM). Further, in [15], the GI50 was determined as 9.3 µg/mL (≈ 26.6 µM). Moreover, the TGI in the data set with MCF7 [3] was determined as 33.3 µg/mL (≈ 95.3 µM); in the data set on U-251 [4], 25 µg/mL (≈ 71.5 µM); in [5] it was 31.8 µg/mL (≈ 91 µM); with NCI-H460 [7] it was 40.7 µg/mL (≈ 116 µM); in data set [8], 35.4 µg/mL (≈ 101 µM); in the data set with HaCaT [10], 47.9 µg/mL (≈ 137 µM). The values for the TGI with 786-0 [12] and with NCI/ADR-RES [16] were 40.7 µg/mL (≈ 116 µM) and 47.4 µg/mL (≈ 136 µM), respectively. The compound also returned an LC50 in the data set with HaCaT [13] of 7.7 µg/mL (≈ 22 µM).

For `CCCCCCCC/C=C\CCCCCCCC(=O)N1CCOCC1`, the GI50 stood at 5.2 µg/mL (≈ 14.8 µM) in [1]; 3.3 µg/mL (≈ 9.39 µM) with NCI/ADR-RES [2]; 7.9 µg/mL (≈ 22.5 µM) with NCI-H460 [6]; 4.5 µg/mL (≈ 12.8 µM) in the data set with 786-0 [9]; 2.8 µg/mL (≈ 7.96 µM) in the data set on U-251 [11]; 4.9 µg/mL (≈ 13.9 µM) in the data set on MCF7 [14]. Further, in data set [15], halving of growth (GI50) required 4.9 µg/mL (≈ 13.9 µM). In addition, the TGI in the data set on MCF7 [3] was determined as 13.1 µg/mL (≈ 37.3 µM); with U-251 [4] it was 6.6 µg/mL (≈ 18.8 µM); in data set [5], 14.8 µg/mL (≈ 42.1 µM); in the data set on NCI-H460 [7], 34.7 µg/mL (≈ 98.7 µM); in data set [8], 13.9 µg/mL (≈ 39.5 µM); with HaCaT [10], 23.2 µg/mL (≈ 66 µM). Also, the TGI in the data set with 786-0 [12] came out at 11.2 µg/mL (≈ 31.9 µM); with NCI/ADR-RES [16], 10.6 µg/mL (≈ 30.2 µM). Further, the LC50 in the data set on HaCaT [13] came out at 5.3 µg/mL (≈ 15.1 µM).

Regarding `CCCCCC[C@@H](O)C/C=C\CCCCCCCC(=O)N1CCOCC1`, the GI50 turned out to be 38.5 µg/mL (≈ 105 µM) in [1]; 29.4 µg/mL (≈ 80 µM) in the data set on NCI/ADR-RES [2]; 49.1 µg/mL (≈ 134 µM) with NCI-H460 [6]; 36 µg/mL (≈ 97.9 µM) in the data set on 786-0 [9]; 33.1 µg/mL (≈ 90 µM) with U-251 [11]; 41.8 µg/mL (≈ 114 µM) in the data set on MCF7 [14]. The same compound returned a GI50 in data set [15] of 31 µg/mL (≈ 84.3 µM). Besides, the TGI turned out to be 116 µg/mL (≈ 314 µM) in the data set on MCF7 [3]; 54.5 µg/mL (≈ 148 µM) in the data set on U-251 [4]; 72.6 µg/mL (≈ 198 µM) in data set [5]; 152 µg/mL (≈ 415 µM) with NCI-H460 [7]; 62.2 µg/mL (≈ 169 µM) in data set [8]; 97.4 µg/mL (≈ 265 µM) in the data set with HaCaT [10]. For the same compound, the TGI with 786-0 [12] is 75.7 µg/mL (≈ 206 µM); in the data set on NCI/ADR-RES [16], 143 µg/mL (≈ 388 µM). In addition, the LC50 with HaCaT [13] amounted to 41.3 µg/mL (≈ 112 µM).

With `CCCCCCCCCCCCCCCCCC(=O)N[C@H](C)c1ccccc1`, the GI50 in the data set on NCI/ADR-RES [2] turned out to be 25.7 µg/mL (≈ 66.3 µM); in the data set on U-251 [11], 161 µg/mL (≈ 414 µM); with MCF7 [14] it was 0.06 µg/mL (≈ 0.155 µM). Also, the total growth inhibition concentration (TGI) (in the data set on MCF7 [3]; with U-251 [4]; in data set [5]; in the data set with NCI-H460 [7]; in data set [8]; with HaCaT [10]) was greater than 250 µg/mL each time. Moreover, the TGI with 786-0 [12] and with NCI/ADR-RES [16] was greater than 250 µg/mL in each case.

Turning to `CCCCCCCCCCCCCCCCCC(=O)N[C@@H](C)c1ccccc1`, the TGI (in the data set on MCF7 [3]; in the data set with U-251 [4]; in data set [5]; in the data set with NCI-H460 [7]; in data set [8]; in the data set on HaCaT [10]) was greater than 250 µg/mL each time. Also, the concentration for total growth inhibition (TGI) in the data set on 786-0 [12] and in the data set with NCI/ADR-RES [16] was greater than 250 µg/mL throughout. In addition, in the data set with HaCaT [13], the LC50 was found to be 69.5 µg/mL (≈ 179 µM).

As for `CCCCCCCCCCCCCCCC(=O)NCc1ccccc1`, the TGI (with MCF7 [3]; with U-251 [4]; in data set [5]; in the data set on NCI-H460 [7]; in [8]; in the data set with HaCaT [10]) was greater than 250 µg/mL in each case. The TGI in the data set with 786-0 [12] and in the data set with NCI/ADR-RES [16] was greater than 250 µg/mL each time.

Take `CCCCCCCCCCCCCCCC(=O)N1CCOCC1`: the GI50 amounted to 22.2 µg/mL (≈ 68.2 µM) in data set [1]; 6.2 µg/mL (≈ 19 µM) in the data set with NCI/ADR-RES [2]; 34.1 µg/mL (≈ 105 µM) with NCI-H460 [6]; 33.1 µg/mL (≈ 102 µM) in the data set on 786-0 [9]; 25 µg/mL (≈ 76.8 µM) in the data set with U-251 [11]; 15.4 µg/mL (≈ 47.3 µM) in the data set on MCF7 [14]. Besides, halving of growth in data set [15] (GI50) required 33.1 µg/mL (≈ 102 µM). In addition, the TGI in the data set on MCF7 [3] was 54.7 µg/mL (≈ 168 µM); in the data set with U-251 [4] it was 55.9 µg/mL (≈ 172 µM); in [5] it was 36.7 µg/mL (≈ 113 µM); with NCI-H460 [7] it was 91 µg/mL (≈ 280 µM); in data set [8], 72.7 µg/mL (≈ 223 µM); with HaCaT [10], 73.7 µg/mL (≈ 226 µM). Also, the TGI in the data set on 786-0 [12] was found to be 69.9 µg/mL (≈ 215 µM); in the data set with NCI/ADR-RES [16] it was 70.3 µg/mL (≈ 216 µM). In the data set on HaCaT [13], the LC50 was found to be 28.9 µg/mL (≈ 88.8 µM).
